The structures appear in SMILES notation.

System in the first data set: not listed separately
Kind of data set: Volume of distribution at steady state. It is filed as ADME, organism-based. As to conditions: in vivo; read-out: Vss. In short, it runs like this: (§1)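 Sprague–Dawley rats received a single 3 mg/kg iv catheter dose in 50% PEG/water (n = 2). Blood was sampled at predose and from 5 min to 24 h. Heparinized plasma was precipitated with acetonitrile and analyzed by LC.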
On to `CC(C)(CO)NC(=O)[C@H]1CC[C@H](c2nc(-c3cccc(C(F)(F)F)c3)c[nH]2)CC1`, for which the Vd came to 6 L/kg.

System in another data set: not listed separately
Nature of the data set: Maximum plasma concentration after oral dosing in rat. It is filed as ADME, organism-based. On the set-up: route oral.
Details: not given
In a few lines:
(§2)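 Sprague–Dawley rats received a single 20 mg/kg oral gavage dose in 20% vitamin E/water (n = 3). Blood was sampled from predose to 24 h. Heparinized plasma was precipitated with acetonitrile and analyzed by LC. Bioavailability was set against a 3 mg/kg iv dose (n = 2).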
With `CC(C)(CO)NC(=O)[C@H]1CC[C@H](c2nc(-c3cccc(C(F)(F)F)c3)c[nH]2)CC1`, the concentration peaked (Cmax) at 0.714 µg/mL.

System in the next data set: not listed separately
Nature of the data set: Oral half life of the compound. As to conditions: in vivo. It is filed as ADME, organism-based. In a few lines: as §2
With `CC(C)(CO)NC(=O)[C@H]1CC[C@H](c2nc(-c3cccc(C(F)(F)F)c3)c[nH]2)CC1`, the half-life – broadly, the time needed for the level to fall by half in the phase considered – was 13 h.

The test system of a further data set is Rattus norvegicus. Nature of the data set: Oral bioavailability after peroral administration in rats.
Details: not given
It is filed as organism-based. In short, it runs like this: as §2
Molecule `CC(C)(CO)NC(=O)[C@H]1CC[C@H](c2nc(-c3cccc(C(F)(F)F)c3)c[nH]2)CC1` had a bioavailability of 36%.

System in another data set: not listed separately
Kind of data set: Plasma clearance of the compound. It is filed as ADME, organism-based.
Details: not given
In short, it runs like this: as §1
As for `CC(C)(CO)NC(=O)[C@H]1CC[C@H](c2nc(-c3cccc(C(F)(F)F)c3)c[nH]2)CC1`, the clearance (usually the rate of elimination divided by the concentration) turned out to be 3 L/h/kg.

System in a further data set: not listed separately
Nature of the data set: Inhibition of […] binding to recombinant human chimeric NPY5/NPY1 receptor expressed in Sf9 cells.
Details: not given
In a few lines:
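Membranes from Sf9 cells expressing the human chimeric NPY5/NPY1 receptor, in 50 mM Tris-HCl pH 7.4 with 5 mM KCl, 120 mM NaCl, 2 mM CaCl2, 1 mM MgCl2 and 0.1% BSA. Membranes (5–50 µg) competed against 0.050 nM porcine [125I]PYY for 2 h at room temperature. Nonspecific binding was defined with 1 µM human NPY. Filtration and gamma counting followed; Ki came from a Hill fit; mean of n = 2-3 ± SEM.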
With `FC(F)(F)c1cccc(-c2c[nH]c(-c3ccccc3)n2)c1`, the Ki (in general, a dissociation constant, usually derived from enzyme kinetics or from competition with a known ligand) amounted to 2.5 nM.

With `O=S(=O)(NC[C@H]1CC[C@H](c2nc(-c3cccc(C(F)(F)F)c3)c[nH]2)CC1)c1ccccc1`, the Ki was found to be 0.2 nM.

For `C[C@H](O)CNC(=O)[C@H]1CC[C@H](c2nc(-c3cccc(C(F)(F)F)c3)c[nH]2)CC1`, the Ki was determined as 31 nM.

Take `C[C@@H](O)CNC(=O)[C@H]1CC[C@H](c2nc(-c3cccc(C(F)(F)F)c3)c[nH]2)CC1`: the Ki came to 8 nM.

Turning to `O=C(NCCCO)[C@H]1CC[C@H](c2nc(-c3cccc(C(F)(F)F)c3)c[nH]2)CC1`, the Ki was determined as 185 nM.

On to `FC(F)(F)c1cccc(-c2c[nH]c(C3CCCCC3)n2)c1`, for which the Ki turned out to be 6 nM.

Consider `COCCNC(=O)[C@H]1CC[C@H](c2nc(-c3cccc(C(F)(F)F)c3)c[nH]2)CC1`, for which the Ki amounted to 99 nM.

For `CC(=O)NNC(=O)[C@H]1CC[C@H](c2nc(-c3cccc(C(F)(F)F)c3)c[nH]2)CC1`, the Ki stood at 1.4 nM.

With `CC(C)(CO)NC(=O)[C@H]1CC[C@H](c2nc(-c3cccc(C(F)(F)F)c3)c[nH]2)CC1`, the Ki came out at 2.8 nM.

As to `CN(C[C@H]1CC[C@H](c2nc(-c3cccc(C(F)(F)F)c3)c[nH]2)CC1)S(=O)(=O)c1ccccc1`, the Ki worked out at 1.3 nM.

Regarding `O=C(NCCO)[C@H]1CC[C@H](c2nc(-c3cccc(C(F)(F)F)c3)c[nH]2)CC1`, the inhibitory constant (Ki) worked out at 11 nM.

In the case of `CC(=O)CNC(=O)[C@H]1CC[C@H](c2nc(-c3cccc(Br)c3)c[nH]2)CC1`, the Ki came to 10 nM.

For `O=C(NS(=O)(=O)c1ccccc1)[C@H]1CC[C@H](c2nc(-c3cccc(C(F)(F)F)c3)c[nH]2)CC1`, the Ki is 31 nM.

Regarding `NCCNC(=O)[C@H]1CC[C@H](c2nc(-c3cccc(C(F)(F)F)c3)c[nH]2)CC1`, the Ki is 915 nM.

The next data set deals with COS-7. Nature of the data set: Percentage block at hERG Voltage-gated potassium channel (subunit Kv11.1) expressed in COS7 cells by electrophysiological whole cell assay (300 nM). It is filed as cell-based. As to conditions: Homo sapiens.
With `O=S(=O)(NC[C@H]1CC[C@H](c2nc(-c3cccc(C(F)(F)F)c3)c[nH]2)CC1)c1ccccc1`, the inhibition (commonly how much of the control response was suppressed) worked out at 87%.

The molecule `CN(C[C@H]1CC[C@H](c2nc(-c3cccc(C(F)(F)F)c3)c[nH]2)CC1)S(=O)(=O)c1ccccc1` registered an inhibition of 85%.

The record behind these values is ChEMBL document CHEMBL1149161, “Design, synthesis, and biological evaluation of substituted 2-cyclohexyl-4-phenyl-1H-imidazoles: potent and selective neuropeptide Y Y5-receptor antagonists” (J Med Chem, 2004).
